Reference: ChEMBL document CHEMBL4480367 (Medchemcomm, 2019)
Active and inactive are the calls of the source. No cut-off for these calls is given here.

Key:
Saccharomyces cerevisiae = experiment: Toxicity against yeast assessed as reduction in cell viability; format: organism-based
Method in brief: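 Control yeast strain carrying empty plasmid, induced in 2% galactose SC medium (pH 6.5) lacking leucine, with compounds at graded concentrations for 46–48 h at 30 °C. A600 was read. Toxicity value is the concentration inhibiting proliferation by 50%.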

[1] = Cytotoxicity against MDCK cells assessed as reduction in cell viability after 24 hrs by MTT assay; format: cell-based, Canis lupus familiaris; conditions: dog
Method in brief: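 MDCK cells were seeded at 2 × 10^4 per well and treated next day with graded concentrations in DMEM for 24 h. MTT (5 mg mL−1 solution) was added for 4 h at 37 °C, cells were lysed for 3 h, and A575 was read. CC50 is the concentration inhibiting cell growth by 50% versus control cultures.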

Matrix protein 2 = Matrix protein 2 (UniProt P0DOF8); experiment: Inhibition of wild type Influenza A virus (A/chicken/Hubei/327/2004(H5N1)) M2 expressed in yeast cells after 46 to 48 hrs; format: cell-based
Method in brief: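 Yeast growth-restoration assay. Yeast carried the M2 coding sequence under the GAL1 promoter, grown in glucose SC medium (pH 6.5) lacking leucine, then washed and resuspended to A600 0.01 in 2% galactose SC medium. Compounds were added at graded concentrations; plates were incubated at 30 °C for 46–48 h and A600 was read. Hits were retested in triplicate for EC50.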

Influenza A virus [2] = experiment: Antiviral activity against Influenza A virus H5N1; format: functional, organism-based
Influenza A virus [3] = experiment: Antiviral activity against Influenza A virus (H1N1); format: functional, organism-based
Influenza A virus [4] = experiment: (§1) Antiviral activity against amantadine-sensitive Influenza A virus (A/chicken/Hubei/327/2004(H5N1)) infected in MDCK cells assessed as reduction in early stage viral replication by measuring viral titer at 1.9 uM measured after 12 hrs by crystal violet staining-based plaque reduction assay during time-of-addition assay; format: functional, organism-based
Influenza A virus [5] = experiment: as §1, with “1.7” for “1.9”; format: functional, organism-based
Influenza A virus [6] = experiment: as §1, with “4” for “1.9”; format: functional, organism-based

Matrix protein 2, sequence (P0DOF8 whole entry): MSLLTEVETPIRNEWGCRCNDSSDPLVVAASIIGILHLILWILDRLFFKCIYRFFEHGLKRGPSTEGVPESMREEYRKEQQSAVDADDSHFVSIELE

SMILES	Activity (Saccharomyces cerevisiae) [µM]	CC50 at 24 h [1] [µM]	EC50 (Matrix protein 2)	further results
O=[N+]([O-])c1ccc(S(=O)(=O)NCc2cc3ccccc3s2)cc1	> 192.3	> 191	Not Active	–
Cc1cc(CNS(=O)(=O)c2ccc(Cl)cc2)c(C)o1	123.43	55.7	–	–
CCOC(=O)C1=C[C@@H](OC(CC)CC)[C@H](NC(C)=O)[C@@H](N)C1.O=P(O)(O)O [OSELTAMIVIR PHOSPHATE]	> 214.5	> 163	Not Active	–
Cc1cc(CNS(=O)(=O)c2ccc([N+](=O)[O-])cc2)c(C)s1	> 205.3	> 204	–	–
N#Cc1ccc(S(=O)(=O)NCc2cc3ccccc3s2)cc1	> 204	–	Not Active	–
Cc1cc(CNS(=O)(=O)c2ccc(Cl)cc2)c(C)s1	114.1	52.9	–	–
O=S(=O)(NCc1cc2ccccc2s1)c1cccc(F)c1	> 180.5	–	Not Active	–
O=S(=O)(NCc1cc2ccccc2s1)c1ccc(Cl)cc1	> 198.3	–	Not Active	–
Cc1cc(C(=O)NCCSCc2ccc([N+](=O)[O-])cc2)c(C)o1	–	–	–	EC50 (Influenza A virus [2]): 1.25 µM
O=S(=O)(NCc1csc2ccccc12)c1ccccc1F	59.1	–	Not Active	–
O=[N+]([O-])c1ccc(S(=O)(=O)NCc2cccs2)cc1	157.5	133	–	–
Cc1cc(CNS(=O)(=O)c2ccc(C#N)cc2)c(C)s1	> 218.7	> 218	–	–
Cc1cc(CNS(=O)(=O)c2ccc(C#N)cc2)c(C)o1	168.8	105	–	–
CC1CC2=C(NC(=O)NC2c2ccc(O)c(Br)c2)c2ccccc21 (stereo not drawn)	–	–	–	EC50 (Influenza A virus [3]): 0.032 µM; EC50 (Influenza A virus [2]): 0.032 µM
N#Cc1ccc(S(=O)(=O)NCc2csc3ccccc23)cc1	> 204	122	–	–
O=S(=O)(NCc1csc2ccccc12)c1ccc(Br)cc1	134.1	87.1	–	–
O=S(=O)(NCc1cc2ccccc2s1)c1ccc(Br)cc1	> 176.2	> 174	Not Active	–
Cc1cc(CNS(=O)(=O)c2ccc(Br)cc2)c(C)o1	72.6	29.6	–	–
Cc1ccc(S(=O)(=O)NCc2csc3ccccc23)cc1	> 211.08	> 210	–	–

SMILES	Activity (Saccharomyces cerevisiae) [µM]	CC50 at 24 h [1] [µM]	EC50 (Matrix protein 2)	further results
Cc1cc(CNS(=O)(=O)c2ccc(F)cc2)c(C)s1	120.2	–	Not Active	–
O=[N+]([O-])c1ccc(S(=O)(=O)NCc2ccc(Cl)s2)cc1	> 201.3	128	Not Active	–
Cc1cc(CNS(=O)(=O)c2ccc([N+](=O)[O-])cc2)c(C)o1	> 215.9	> 152	–	–
O=S(=O)(NCc1cc2ccccc2s1)c1ccc(C(F)(F)F)cc1	> 180.4	> 180	Not Active	–
O=[N+]([O-])c1ccc(S(=O)(=O)NCc2ccoc2)cc1	> 237.4	> 236	–	–
O=S(=O)(NCc1csc2ccccc12)c1ccc(Cl)cc1	121.4	69.6	–	–
O=S(=O)(NCc1csc2ccccc12)c1ccc(F)cc1	133.8	98.6	–	–
Cc1cc(CNS(=O)(=O)c2ccc(F)cc2)c(C)o1	> 236.5	138	–	–
Cc1cc(CNS(=O)(=O)c2ccc(Br)cc2)c(C)s1	133.2	56.4	–	Activity (Influenza A virus [4]): Active
O=[N+]([O-])c1ccc(S(=O)(=O)NCc2csc3ccccc23)cc1	> 192.3	> 191	–	–
CC(=O)c1ccc(S(=O)(=O)NCc2csc3ccccc23)cc1	> 194	> 193	–	–
O=[N+]([O-])c1ccc(S(=O)(=O)NCc2ccsc2)cc1	> 224.6	139	–	–
O=S(=O)(NCc1csc2ccccc12)c1ccc(C(F)(F)F)cc1	> 180.4	94.8	Not Active	–
O=S(=O)(NCc1csc2ccccc12)c1cccc(F)c1	> 208.5	–	Not Active	–
O=S(=O)(NCc1cc2ccccc2s1)c1ccccc1F	> 180.5	–	Not Active	–
Cc1ccc(S(=O)(=O)NCc2cc3ccccc3s2)cc1	> 211.08	> 210	Not Active	–
NC12CC3CC(CC(C3)C1)C2 [AMANTADINE]	> 443	> 100	–	Activity (Influenza A virus [5]): Active
O=S(=O)(NCc1cc2ccccc2s1)c1ccc(F)cc1	> 208.5	–	Not Active	–
NC(=O)c1nc(F)cnc1O	–	–	–	Activity (Influenza A virus [6]): Active
